FLuc stim CS = firefly luciferase counter-screen for stimulation assays. activation factor at 10 µM. ATPlite luciferase biochemical, luminescence, 10 min; 0 = ATP-free wells, 1 = DMSO control. 200,000 tested, under 10 active. P08659;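 active = luciferase activation factor, scaled between plate controls, of at least 2 with compound at 10 µM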
Target sequence (P08659 whole entry, looked up): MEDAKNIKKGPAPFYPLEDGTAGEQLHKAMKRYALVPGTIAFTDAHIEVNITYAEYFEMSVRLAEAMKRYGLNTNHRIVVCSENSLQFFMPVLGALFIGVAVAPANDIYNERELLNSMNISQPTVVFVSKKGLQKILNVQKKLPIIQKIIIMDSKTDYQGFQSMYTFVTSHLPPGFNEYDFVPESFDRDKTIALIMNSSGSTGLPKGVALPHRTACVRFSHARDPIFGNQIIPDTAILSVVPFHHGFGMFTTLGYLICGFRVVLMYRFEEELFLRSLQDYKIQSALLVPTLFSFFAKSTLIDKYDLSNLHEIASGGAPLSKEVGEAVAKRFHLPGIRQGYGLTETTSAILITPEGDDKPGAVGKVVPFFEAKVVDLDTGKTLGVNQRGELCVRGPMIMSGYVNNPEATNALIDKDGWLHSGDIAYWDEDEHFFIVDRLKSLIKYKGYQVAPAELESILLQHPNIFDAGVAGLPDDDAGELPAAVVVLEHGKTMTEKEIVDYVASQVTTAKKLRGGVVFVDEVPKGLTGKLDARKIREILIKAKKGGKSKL
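Assay system – cell-free luciferase reagent · Medium – PBS-based ATP solution · Dosing – test compounds dosed from 2 mM stocks in 100% DMSO · Timing – 10 min, room temperature · Technique – light output (luminescence) · Measure – luminescence gain marking luciferase activators · Controls – No-ATP low control, compound-free enzyme-plus-ATP high control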
Diaph inh CS = counter-screen for diaphorase-based assays: diaphorase inhibitors and chemical oxidizers | inhibition, % at 20 µM | 190,000 tested, 0.69% active | diaphorase resazurin-to-resorufin fluorescence, NADH, 16 min; bacterial (C. kluyveri) enzyme, not human | AID 1217;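 active = primary screen inhibition at 20 µM above a set limit, cut at about 50% in these data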
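Assay system: diaphorase enzyme from Clostridium kluyveri. Quantity: enzyme working solution with 0.14 U/mL diaphorase. Schedule: reaction incubation of 16 min at room temperature. Technique: resorufin fluorescence, excitation 544 nm, emission 590 nm. Controls: No-NADH positive control and DMSO neutral control.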
Diaph act CS = activates diaphorase or chemically reduces, flagging diaphorase assay artifacts; activation factor at 20 µM; AID 1229; 190,000 tested, 0.005% active; Diaphorase/resazurin coupled assay, resorufin fluorescence, 16 min; active compounds read high; 1 = vehicle wells, 0 = NADH-free wells;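 active = diaphorase activity raised at least twofold by the compound at 20 µM; inactive = activation factor below 2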
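test system = bacterial diaphorase enzyme (C. kluyveri) | quantity = enzyme 0.07 U/mL final | reagent = NADH substrate 0.114 mM plus resazurin dye 0.1 mM, final | incubation = 16 min enzyme reaction, ambient temperature | buffer or medium = HEPES pH 7.4 buffer with MgCl2 and Tween 20 | signal = fluorescence of resorufin, 544 nm excitation, 590 nm emission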
G6PDH CS = inhibits Leuconostoc G6PDH, flagging false hits in G6PDH-based assays; Purified L. mesenteroides G6PDH, diaphorase/resazurin coupled fluorescence, 45 min; inhibition, % at 5 µM; 200,000 tested, 0.12% active; AID 1020; in the data active = inhibition above about 50%
FLuc inhib CS = inhibits firefly luciferase, flagging false hits in luciferase inhibition screens; P08659; ATPLite firefly luciferase biochemical luminescence, 10 min; inhibition, % at 10 µM; 200,000 tested, 1.5% active;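 active = inhibition above about 50% when tested at 10 µM, limit read from the data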
Hits are given with their value; 0 = inactive. Hits are enriched below; roughly 2.3% of the tested compounds scored in any of these assays.

SMILES | FLuc stim CS | Diaph inh CS | Diaph act CS | G6PDH CS | FLuc inhib CS
Cc1ccc(NC(=O)CCCSc2ccccc2)cc1S(=O)(=O)N1CCOCC1 | 0 | 0 | 0 | 0 | 0
CCc1ccc(-c2cn3nc(C)c(C)nc3n2)cc1 | 0 | 0 | 0 | 0 | 84
Cc1cc2ccccc2c(=O)n1CC(=O)NCCC1=CCCCC1 | 0 | 0 | 0 | 0 | 60
CCc1cccc(C)c1NC(=S)N(CCCN1CCOCC1)Cc1cccnc1 | 0 | 0 | 0 | 0 | 0
CCN1C=CC(=C2C(=O)c3ccccc3C2=O)C=C1 | 0 | 0 | 0 | 0 | 97.6
CCN=C1NN=C(c2cc(C)n(CCc3ccccc3)c2C)CS1 | 0 | 0 | 0 | 0 | 0
Cc1nc2ccc(NC(=S)NCCCO)cc2nc1C | 0 | 0 | 0 | 55.9 | 0
CC1(C)CC(=O)C2=C(C1)N=C1SCCC(=O)N1C2c1cccc([N+](=O)[O-])c1 (configuration not stated) | 0 | 0 | 0 | 0 | 0
COc1ccccc1-n1c(C)cc(/C=C2/C(=N)N3C(=NC2=O)SN=C3S(C)(=O)=O)c1C | 0 | 0 | 0 | 0 | 87
Cc1ccc(C(=O)NCCc2cccs2)cc1 | 0 | 0 | 0 | 0 | 89
NC(=O)c1ccccc1N/C=C/C(=O)c1ccc(Cl)cc1 | 0 | 0 | 0 | 0 | 94
COc1cc(CNc2ccc(N3CCCC3)cc2)ccc1OCc1ccccc1F | 0 | 0 | 0 | 0 | 57
Cc1ccc2nc(NC(=O)c3ccccn3)sc2c1 | 0 | 0 | 0 | 0 | 95
Cc1nc2sc3c(NCc4ccco4)ncnc3c2c2c1COC(C)(C)C2 | 0 | 66.2 | 0 | 0 | 0
c1ccc2c(c1)Cn1c-2nc2ccccc21 | 0 | 0 | 0 | 0 | 63.6
Clc1nc(-c2ccccn2)nc2scc(-c3ccccc3)c12 | 0 | 0 | 0 | 0 | 97
COc1ccc2nc3cccc(OC)c3nc2c1 | 0 | 0 | 0 | 51 | 0
c1ccc(N2CCN(c3nc4cc5c(cc4s3)OCO5)CC2)cc1 | 0 | 0 | 0 | 0 | 0
O=C(c1cc(-c2ccc(Cl)c(Cl)c2)on1)N1CCCC1 | 0 | 0 | 0 | 0 | 0
O=C(NCCCn1ccnc1)c1ccc(S(=O)(=O)N2CCOCC2)cc1 | 0 | 0 | 0 | 0 | 0
CCc1ccc(/C=C2\CN(CC)Cc3c2nc2ccccc2c3C(=O)O)cc1 | 0 | 0 | 0 | 0 | 0
CCCOc1ccc(-c2nc(C#N)c(N3CCN(CC)CC3)o2)cc1 | 0 | 0 | 0 | 0 | 0
CCCN(CC1CC1)c1nc(N)c2c(N)nc(OC)cc2c1C#N | 0 | 52 | 0 | 0 | 0
S=C(Nc1ccc(Oc2ccccc2)cc1)N1CCN(c2ccccn2)CC1 | 0 | 0 | 0 | 0 | 0
O=C(COn1nnc2ccccc21)N1CCN(Cc2ccccc2)CC1 | 0 | 0 | 0 | 0 | 0
SMILES | FLuc stim CS | Diaph inh CS | Diaph act CS | G6PDH CS | FLuc inhib CS
CCOC(=O)c1cc(CC)sc1NC(=O)c1ccc([N+](=O)[O-])c(N2CCOCC2)c1 | 0 | 0 | 0 | 0 | 0
COC(=O)c1ccc(C(=O)N(CCN(C)C)c2nc3c(Cl)cccc3s2)cc1 | 0 | 0 | 0 | 0 | 0
Cc1ccc(C)c(-c2nc3cc(N)ccc3o2)c1 | 0 | 0 | 0 | 0 | 0
Cc1cc(C(=O)COC(=O)c2ccc(O)cc2)c(C)n1Cc1ccco1 | 0 | 0 | 0 | 0 | 0
c1ccc2c(c1)Cn1nnnc1-2 | 0 | 0 | 0 | 0 | 0
COc1ccc(NC(=S)c2ccc(N(C)C)cc2)cc1 | 0 | 0 | 0 | 0 | 0
Cc1nn(CC(=O)Nc2cccnc2)c(=O)c2ccccc12 | 0 | 0 | 0 | 0 | 0
CN(C)S(=O)(=O)c1ccc2nc(NC(=O)c3cccs3)sc2c1 | 0 | 0 | 0 | 0 | 64
COc1ccc2nc(-c3ccccc3)cc(OC)c2c1 | 0 | 0 | 0 | 0 | 0
CCS(=O)(=O)C1=NN2C(=N)/C(=C\c3ccc(SCc4ccco4)o3)C(=O)N=C2S1 | 0 | 57.0 | 0 | 0 | 0

Screens (PubChem)
